From ChEMBL document CHEMBL1156711, “Synthesis and cytotoxicity evaluation of some benzimidazole-4,7-diones as bioreductive anticancer agents” (Eur J Med Chem, 2008)

Key:
HT-29 [1] = test: Cytotoxicity against human HT29 cells after 72 hrs by MTT assay; type: functional, cell-based; conditions: HT-29, 72 h
Method in brief: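 HT29 grown in DMEM with 10% FBS and 2 mM L-glutamine at 37 °C, 5% CO2. Seeded at 3000 cells/well and treated 24 h later; vehicle 0.1% DMSO in PBS. MTT 0.5 mg/mL for 3 h, DMSO solubilization, OD 550 nm, triplicates, corrected for MTT blank and normalized to untreated. IC50 by Chou–Talalay median-effect plot.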

HT-29 [2] = test: Cytotoxicity against human HT29 cells after 72 hrs by MTT assay in presence of 2 uM dicoumarol; type: functional, cell-based; conditions: HT-29, 72 h

Compound | IC50 (HT-29 [1]) [nM] | IC50 (HT-29 [2]) [nM]
CC1=C(C)C(=O)c2c(nc(CC(C)(C)[N+](=O)[O-])n2C)C1=O | > 100000 | –
CO[C@@]12[C@H](COC(N)=O)C3=C(C(=O)C(C)=C(N)C3=O)N1C[C@@H]1N[C@@H]12 [MITOMYCIN] | 900 | 2100
